An excerpt weighted towards active compounds, which were near 2.6% of everything screened.
Ecoli rRNA inh = selective bacterial rRNA inhibition in E. coli | E. coli WT GFP vs humanized-ribosome RFP mutants, fluorescence, 24 h; hits give low values; DMSO median 0, no signal -100 | GFP signal change (wild-type ribosome), % (no concentration beside the values) | hit rate 1.6% among 350,000 | AID 720706;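 active means significant combined selectivity score with lowered wild-type GFP, culture density cut under 30%, mutant RFP and density less affected; inactive means any of these conditions unmet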
Env fusion inh = HIV envelope-mediated fusion inhibition. HeLa-JRFL Env/CEM21 cell fusion, luciferase. inhibition, % at 12.3 µM. hit rate 1.1% among 360,000. AID 651610;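 active means mean replicate inhibition score of at least 50 and every replicate individually at or above 50; inconclusive means only one of the two criteria met; inactive means mean below 50 and not all replicates reaching 50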
FN deposit inh = fibronectin deposition inhibition; AH1F fibroblasts, Alexa488-fibronectin deposition fluorescence, overnight; inhibition, % at 12.6 µM; hit rate 0.086% among 350,000; AID 743247;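 active means mean inhibition across replicates of 30% or more, regardless of how many single replicates reach that level; inconclusive means mean under 30% yet at least half of replicates reach 30%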
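Assay system: AH1F fibroblasts assembling fluorescent fibronectin matrix; Amount: 10000 AH1F cells per well; Buffer or medium: DMEM, 2% serum; Probe or stimulus: Alexa488-fibronectin, 24 nM final in well; Doses: single compound dose, delivered by pin transfer; Incubation: 1 h adhesion, overnight exposure; Measured by: fluorescence 485/525 nm; Read-out: fibronectin deposition inhibition.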
S100A4 inh HTS = blocks human S100A4 binding to myosin IIA peptide; S100A4/TAMRA-MyoIIA peptide fluorescence polarization; inhibition, % at 10.7 µM; hit rate 0.14% among 360,000; AID 652163;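 active means mean inhibition of at least 70% across replicates, with every replicate also reaching that level; inconclusive means mean inhibition reaches 70% but some replicates fall short; inactive means mean inhibition below 70%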
Target sequence (P26447 whole entry, looked up): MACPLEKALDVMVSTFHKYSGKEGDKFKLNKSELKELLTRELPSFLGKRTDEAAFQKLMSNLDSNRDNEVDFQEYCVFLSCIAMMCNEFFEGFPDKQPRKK
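incubation = readout 5 min after mixing, signal stable up to 60 min | system = S100A4 monomer protein | buffer or medium = HEPES pH 7.2 with CaCl2, KCl, NaCl, DTT, Triton | benchmarks = neutral control DMSO, positive control TFP | also added = fluorescent myosin IIA peptide, 5 nM | compound dosing = one concentration per compound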
Vif inh = blocks HIV Vif function. HEK293T cells, Vif self-association by quenched fluorescence, imaging, 24 h. inhibition, % at 7.49 µM. hit rate 0.35% among 340,000. AID 602346; in the data active means inhibition above about 50%, passing the limit was not always enough; inconclusive means no clear call, values can overlap the other calls; inactive means below about 31%
miR122 inh = miR-122 inhibition in Huh7 cells | Huh7 miR-122 Renilla luciferase sensor, 48 h; neutral wells = 0, positive control = 100 | activation (reporter increase), % at 12.5 µM | hit rate 0.3% among 340,000 | AID 602342;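 active means mean replicate activation score at least 90 and every replicate individually at or above 90; inconclusive means only one of the two criteria met; inactive means neither criterion met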;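 further: higher luciferase means less miR-122 activity so hits act as miR-122 inhibitors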
Numbers stand for hits; . = inactive; ? = inconclusive; / = no result given.

SMILES | Ecoli rRNA inh | Env fusion inh | FN deposit inh | S100A4 inh HTS | Vif inh | miR122 inh
O=C(Cc1cccnc1)N1CCCCN2[C@H](C1)[C@@H](c1ccc(C#CC3CC3)cc1)[C@@H]2CO | / | / | / | . | / | .
CCN1[C@@H]2c3ccc(-c4ccc(OC)cc4)c(=O)n3C[C@H]1[C@H](CO)[C@H]2C(=O)OC | . | / | / | . | / | /
COc1cccc(CC(=O)N2CCN(Cc3cccc(Cl)c3)CC2)c1 | . | . | . | . | . | /
Oc1ccc(/C=N/NP(=S)(c2ccccc2)c2ccccc2)cc1O | -21 | . | / | . | . | .
O=C(O)[C@@H]1[C@@H](CO)[C@@H]2Cn3c(ccc(C4=CCCCC4)c3=O)[C@H]1N2CCc1ccccc1 | . | . | / | / | / | /
CCCCCCC(=O)c1c(O)n(-c2ccccc2OC)c(=O)[nH]c1=O (tested in a mixture with another compound) | . | . | . | . | . | .
CCCNC(=O)[C@H]1[C@H](CO)[C@H]2Cn3c(cccc3=O)[C@H]2N1C | . | . | / | . | / | /
CC[C@@]1(O)C(=O)OCc2c1cc1n(c2=O)Cc2cc3c(NC(=O)CN)cccc3nc2-1 | . | 69 | . | . | / | /
C[C@@H]1O[C@@H](O[C@@H]2C=C3CCC4C(CC[C@]5(C)[C@@H](c6ccc(=O)oc6)CC[C@]45O)[C@@]3(C)CC2)[C@H](O)[C@H](O)[C@H]1O (some centres undefined) | / | 65 | . | . | . | .
COc1cccc(N2CCN(Cc3ccc(Cl)cc3)CC2)c1 | -33 | / | / | . | . | .
CCC1(OC(=O)CN)C(=O)OCc2c1cc1n(c2=O)Cc2cc3ccccc3nc2-1 (centres undefined) | . | / | / | . | . | .
CCCC#Cc1ccc([C@H]2[C@@H](CO)N3CCCCN(C(=O)Cc4ccccn4)C[C@@H]23)cc1 | . | / | / | . | / | .
O=C1NC(=O)[C@]2(Cc3ccccc3N3CCN(c4ccccc4)CC32)C(=O)N1c1ccccc1 (some centres undefined) | / | . | 31 | / | . | .
CC(C)NC(=O)N1CC2C(c3ccccc3)C(C1)N2C (centres undefined) | . | / | . | / | / | /
CC1=CC2OC3CC4OC(=O)C=CC=CC(C(C)O)OCC(O)C(C)CC(=O)OCC2(CC1O)C4(C)C31CO1 (centres undefined) | . | 83 | . | . | . | .
CCC(=NCCCn1ccnc1)c1c(O)n(-c2ccccc2)c(=O)[nH]c1=O | . | . | . | . | . | /
COc1cccc(N2CCN(Cc3cccc(Cl)c3)CC2)c1 | -24 | / | / | . | . | .
C[C@@H]1O[C@@H](O[C@@H]2C=C3CC[C@@H]4C(CC[C@]5(C)[C@@H](c6ccc(=O)oc6)CC[C@]45O)[C@@]3(C)CC2)[C@H](O)[C@H](O)[C@H]1O (some centres undefined) | . | 93 | . | . | . | .
C=C1C(C)C2C(Cc3ccccc3)NC(=O)C23OC(=O)/C=C/C(O)CCCC(C)C/C=C/C3C1O (centres undefined) | . | ? | 41 | . | . | .
CC(=O)C1CCC2(O)C3CCC4=CC(=O)CCC4(C)C3CCC12C (centres undefined) | . | . | . | . | . | .
C[C@H](Cc1ccc(OCC(=O)O)cc1)NC[C@H](O)c1cccc(Cl)c1 | . | . | . | . | / | /
O=C(O)[C@@H]1[C@@H](CO)[C@@H]2Cn3c(ccc(-c4ccncc4)c3=O)[C@H]1N2C(=O)C1CCCC1 | . | / | / | . | / | /
O=C(c1ccc(Cl)cc1)C1CCCN(Cc2cccc3ncccc23)C1 (centres undefined) | . | . | . | . | . | .
CCCN1[C@@H]2Cn3c(ccc(-c4cccc(OC)c4)c3=O)[C@H]1[C@@H](C(=O)OC)[C@@H]2CO | . | / | / | . | / | /
Cc1nc(Cl)sc1C(=O)Nc1ccc2ccccc2c1 | -31 | / | . | . | / | /
SMILES | Ecoli rRNA inh | Env fusion inh | FN deposit inh | S100A4 inh HTS | Vif inh | miR122 inh
COC(=O)[C@H]1[C@H](CO)[C@H]2Cn3c(ccc(/C=C/c4ccccc4)c3=O)[C@@H]1N2C(=O)C1CCC1 | . | / | / | . | / | .
CCCN1[C@@H]2c3ccc(-c4ccccc4)c(=O)n3C[C@H]1[C@H](CO)[C@H]2C(=O)OC | . | / | / | . | / | .
CC=Cc1ccc2n(c1=O)C[C@H]1[C@H](CO)[C@@H](C(=O)OC)[C@@H]2N1C(=O)CC (mixture of isomers) | . | / | / | . | / | /
O=C(c1ccc(Cl)cc1)C1CCCN(Cc2ccc3nonc3c2)C1 (centres undefined) | -28 | . | . | . | . | .
CCC1(O)CCC2C3CCC4=CC(=O)CCC4C3CCC21CC (centres undefined) | . | . | / | . | . | .
O=C(Cc1ccccc1)N1CCCCN2[C@@H](CO)[C@H](c3ccc(-c4ccccc4)cc3)[C@@H]2C1 | . | / | / | . | / | .
COc1ccc(-n2c(O)c(C(C)=NCCCn3ccnc3)c(=O)[nH]c2=O)cc1 | / | 69 | . | / | . | .
O=C(c1ccc(Cl)cc1)C1CCCN(Cc2cccc3cccnc23)C1 (centres undefined) | -23 | . | / | . | . | .
O=C1OC(c2ccc([N+](=O)[O-])cc2)=N/C1=C/N1CC2CC(C1)c1cccc(=O)n1C2 (centres undefined) | . | . | . | . | 52 | /
O=C(Cc1ccncc1)N1CCCCN2[C@H](CO)[C@@H](c3ccc(C#CC4(O)CCCC4)cc3)[C@@H]2C1 | . | / | / | . | / | .
CC1=CC2OC3CC4OC(=O)C=CC=CC(=O)OCCC(C)C(O)C(=O)OCC2(CC1O)C4(C)C31CO1 (centres undefined) | / | / | / | / | . | /
C#CC1(O)C=CC2C3CCC4=CC(=O)CCC4C3CCC21CC (centres undefined) | -20 | . | . | . | . | .
COc1ccc(C#Cc2ccc([C@H]3[C@H]4CN(C(=O)Cc5ccncc5)CCCCN4[C@H]3CO)cc2)cc1 | . | / | / | . | / | .
O=C(Cc1ccccc1)N1CCCCN2[C@H](C1)[C@H](c1ccc(C#Cc3ccccc3)cc1)[C@@H]2CO | . | / | / | . | / | .
O=C1C=CC(=O)C2C1C1(Cl)C(Cl)=C(Cl)C2(Cl)C1(Cl)Cl (centres undefined) | . | 66 | . | . | . | .
COC1C(C)OC(OC2CC(C)(O)Cc3cc4c(c(O)c32)C(=O)c2c(O)cc3c(c2C4=O)OC2OC3(C)C(O)C(N(C)C)C2O)C(OC)C1(C)OC (centres undefined) | . | 71 | . | . | . | /
CCCCCCC(=O)c1c(O)n(-c2ccc(OC)cc2)c(=O)[nH]c1=O (tested in a mixture with another compound) | -20 | . | . | . | . | /
CC(Cc1ccc(O)cc1)NCC(O)c1cc(O)cc(O)c1 (centres undefined) | . | 74 | . | . | 90 | .

Assay outcomes from PubChem BioAssay.
